In all, about 2,000 compounds went through this assay and about 10 (0.5%) were called active. The entries come from a sample that favours actives as a whole. A number with no mark means an inactive call.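 Rule for the calls: active = inhibition above 30%; inactive = the rest.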
target: Protein-arginine deiminase type-4 (Homo sapiens) (UniProt Q9UM07); assay: blockers of protein arginine deiminase 4 – biochemical, fluorescence polarization, primary screen (AID 463073); conditions: recombinant PAD4, RFA probe fluorescence polarization; at 5 µM; active compounds read high;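 note: 0% = PAD4 with DMSO and 100% = wells lacking PAD4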
Sequence (Q9UM07 whole entry, looked up): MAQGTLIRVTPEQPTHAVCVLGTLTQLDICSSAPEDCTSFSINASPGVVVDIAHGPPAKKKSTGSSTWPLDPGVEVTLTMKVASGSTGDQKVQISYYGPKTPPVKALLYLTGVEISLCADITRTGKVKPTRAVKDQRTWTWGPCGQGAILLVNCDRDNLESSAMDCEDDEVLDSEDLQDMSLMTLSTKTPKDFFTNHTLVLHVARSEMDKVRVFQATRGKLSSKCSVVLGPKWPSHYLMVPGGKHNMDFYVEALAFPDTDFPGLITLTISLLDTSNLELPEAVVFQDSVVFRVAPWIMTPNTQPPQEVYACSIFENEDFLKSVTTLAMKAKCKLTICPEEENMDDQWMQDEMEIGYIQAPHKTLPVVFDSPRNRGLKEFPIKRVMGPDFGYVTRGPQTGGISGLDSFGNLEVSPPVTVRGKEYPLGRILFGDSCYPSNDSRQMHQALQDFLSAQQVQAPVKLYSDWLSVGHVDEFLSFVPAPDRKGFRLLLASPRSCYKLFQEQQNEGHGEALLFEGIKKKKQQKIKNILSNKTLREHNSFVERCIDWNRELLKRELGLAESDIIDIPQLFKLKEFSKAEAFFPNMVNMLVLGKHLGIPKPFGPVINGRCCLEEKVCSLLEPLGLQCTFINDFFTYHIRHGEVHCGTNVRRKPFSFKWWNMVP
Summary of the method: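 Material – recombinant PAD4 · Amount – PAD4 at 2 µM in dispensed buffer, before additions · Medium – Ca2+-containing HEPES pH 7.6, TCEP · Doses – one dose, 5 µM final · Schedule – 30 min 25 °C preincubation, 5 h 37 °C labeling · Measured by – FP, ex 525 nm, em 598 nm · Benchmarks – wells lacking PAD4 as full-inhibition control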

Row | SMILES | inhibition
1 | COc1ccc(Cc2nccc3cc(OC)c(OC)cc23)cc1OC | 74.4% (active)
2 | C[C@H]1CCCC(=O)CCC/C=C/c2cc(O)cc(O)c2C(=O)O1 | 0.58%
3 | CC1CCC[C@H](O)CCCCCc2cc(O)cc(O)c2C(=O)O1 (stereo not given in full) | 2.98%
4 | O=C1C(=O)c2ccccc2-c2ccccc21 | 94.3% (active)
5 | O=C1C=Cc2ccccc2C1=O | 6.7%
6 | C[C@]12CCC(=O)C=C1CC[C@@H]1[C@@H]2C(=O)C[C@]2(C)C(=O)CC[C@@H]12 | 3.91%
7 | CC(C)[C@@]1(NC(=O)[C@@H]2C[C@@H]3c4cccc5[nH]cc(c45)C[C@H]3N(C)C2)O[C@@]2(O)[C@@H]3CCCN3C(=O)[C@H](Cc3ccccc3)N2C1=O | 4.69%
8 | C[C@H]1CC[C@@]2(C)[C@@H](CC[C@@H]3[C@@H]2CC[C@]2(C)[C@@H](O)CC[C@@H]32)C1 | 5.74%
9 | CN1C2CCC1CC(OC(=O)CCN1CCCC1)C2 (stereo not given) | 0.67%
10 | O=Cc1cn(Cc2ccc(F)cc2)c2ccccc12 | 0.18%
